Published values gathered from unrelated publications.
Compare with care: the assays were run in different laboratories.
Effect on: metabolic stability
Sample: liver microsomes

`CCC(F)(F)c1nc2nc(C)cc(Nc3ccc(C(F)(F)F)cc3)n2n1` has a microsomal CLint of < 10 µL/min/mg (mouse; 1 µM, pH 7.4).
For `CCOC(=O)c1c(-c2cccc(Cl)c2)[nH]c2cc(OC)ccc2c1=O`, the microsomal CLint was > 15 µL/min/mg (female CD-1 mouse; 19.8 µM, pH 7.4).
`Cc1cc(Nc2ccc(S(F)(F)(F)(F)F)cc2)n2nc(C(F)(F)F)nc2n1` has a microsomal CLint of < 10 µL/min/mg (mouse; 1 µM, pH 7.4).
For `c1ccc(-c2nc(NCc3cccnc3)c3ccccc3n2)nc1`, the microsomal CLint was 64 µL/min/mg (mouse).
The microsomal CLint of `CS(=O)(=O)c1ccc(-c2cnc(N)c(-c3ccc(C(F)(F)F)nc3)c2)cc1` is reported as < 11.6 µL/min/mg (male CD-1 mouse; 1 µM).
The microsomal CLint of `COc1ccc(Nc2nc(-c3ccccn3)nc3ccccc23)cc1` is reported as 158 µL/min/mg (mouse).
With `O=C(C1CCCCC1)N1CC(=O)N2CCc3ccccc3[C@@H]2C1` the microsomal CLint was > 1000 µL/min/mg (mouse; 0.1 µM, pH 7.4).
The microsomal CLint of `N#CC1CCN(c2nc(-c3ccccn3)nc3ccccc23)CC1` is reported as 105 µL/min/mg (mouse).
For `CCOC(=O)c1c(-c2cccc(Br)c2)[nH]c2cc(OC)c(F)cc2c1=O`, the microsomal CLint was < 4 µL/min/mg (female CD-1 mouse; 19.8 µM, pH 7.4).
`Cc1cc(NC(=O)Nc2ccc3c(c2)OC(F)(F)O3)cc(C(F)(F)F)n1` has a microsomal CLint of 36 µL/min/mg (mouse).
With `CCN(CC)CCNC(=O)c1c(C)[nH]c(/C=C2\C(=O)Nc3ccc(F)cc32)c1C` the microsomal CLint was 54 µL/min/mg (mouse; 1 µM, pH 7.4).
`CCOC(=O)c1c(-c2cccc(Cl)c2)[nH]c2cc(OC)c(F)cc2c1=O` has a microsomal CLint of < 4 µL/min/mg (female CD-1 mouse; 19.8 µM, pH 7.4).
With `CCOC(=O)C1=C(C)N/C(=C/c2cc(C)n(Cc3ccc(C(F)(F)F)cc3)c2C)C1=O` the microsomal CLint was 103 µL/min/mg (mouse; 1 µM).
With `FC(F)(F)c1ccccc1-c1nc(N2CCC(c3ccccn3)C2)c2ccccc2n1` (stereo not shown) the microsomal CLint was 688 µL/min/mg (mouse).
With `Cc1cc(Nc2ccc(C(F)(F)F)cc2)n2nc(C(F)(F)F)nc2n1` the microsomal CLint was < 10 µL/min/mg (mouse; 1 µM, pH 7.4).
`c1ccc(C2CCN(c3nc(-c4ccco4)nc4ccccc34)C2)nc1` (stereo not shown) has a microsomal CLint of 539 µL/min/mg (mouse).
`Cc1cc(Nc2ccc(C(F)(F)F)cc2)c2ccccc2n1` has a microsomal CLint of 98 µL/min/mg (mouse).
`CCCOc1cccc(-c2[nH]c3cc(OC)ccc3c(=O)c2C(=O)OCC)c1` has a microsomal CLint of > 15 µL/min/mg (female CD-1 mouse; 19.8 µM, pH 7.4).
`c1ccc(CCNc2nc(-c3ccccn3)nc3ccccc23)nc1` has a microsomal CLint of 336 µL/min/mg (mouse).
